A selection: hits, their analogues and other compounds. The true share with any hit is near 0.99%.
GC-A act = GC-A (human) enzyme activation. P16066. HEK293 GC-A cells, cGMP TR-FRET, EC30 ANP; 0% at EC30 ANP, 100% saturating ANP. activation, % at 10 µM. 370,000 compounds, 0.14% hits. AID 1671463; in the data active = activation above about 40%
CaV13 ICDI inh = Primary screen for inhibitors of IQ motif and Ca2+-dependent inactivation inhibitor domain binding in CACNA1D, Förster resonance energy transfer in living cells, …; HEK cells, CFP/YFP FRET ICDI-IQ, plate reader, 10 min; percent FRET-ratio fall versus neutral wells; inhibition, % at 12.3 µM; 340,000 compounds, 0.098% hits;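 active = mean replicate inhibition of at least 30% and at least 1% of replicates passing that level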
FN deposit inh = fibronectin deposition inhibition. AH1F fibroblasts, Alexa488-fibronectin deposition fluorescence, overnight. inhibition, % at 12.6 µM. 350,000 compounds, 0.086% hits;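 active = mean inhibition across replicates of 30% or more, regardless of how many single replicates reach that level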
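Material – AH1F fibroblast monolayer, labelled fibronectin deposition · Reagent – labelled fibronectin 24 nM · Timing – 1 h adhesion, overnight exposure · Measured by – fluorescence at 485 nm excitation, 525 nm emission · Read-out – inhibition of fibronectin deposition signal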
NSD2 HMT inh = blocks human histone methyltransferase NSD2; O96028; NSD2 peptide methylation, AlphaScreen, 120 min; inhibition, % at 12.5 µM; 310,000 compounds, 0.54% hits; in the data active = inhibition above about 50%
GC-B act = GC-B (human) receptor activation; HEK293-GC-B cells, CNP EC30, cGMP TR-FRET; 0% at EC30 CNP, 100% saturating CNP; activation, % at 10 µM; 370,000 compounds, 0.11% hits; AID 1920062;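 active = activation at 10 µM reaching about 35% in either raw or pattern-adjusted values, limit read from the data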
CASP6 VEID inh = caspase-6 (human) enzyme inhibition; purified caspase-6, Z-VEID-R110 cleavage fluorescence; inhibition, % at 12.5 µM; 350,000 compounds, 0.53% hits; AID 686996;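 active = mean inhibition across replicates at least about 35%, with every replicate also reaching that limit, limit read from the data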
Target sequence (P55212 24-179 limits assumed): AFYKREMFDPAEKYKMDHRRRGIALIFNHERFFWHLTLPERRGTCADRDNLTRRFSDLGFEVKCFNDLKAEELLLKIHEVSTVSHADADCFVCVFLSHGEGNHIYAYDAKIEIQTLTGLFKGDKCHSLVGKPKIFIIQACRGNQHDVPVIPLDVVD
Target sequence (P55212 194-293 limits assumed): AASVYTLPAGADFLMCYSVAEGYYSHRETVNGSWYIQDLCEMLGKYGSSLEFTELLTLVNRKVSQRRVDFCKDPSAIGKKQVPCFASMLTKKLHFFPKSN
Numbers stand for hits; i = inactive; nt = no result given.

SMILES	GC-A act	CaV13 ICDI inh	FN deposit inh	NSD2 HMT inh	GC-B act	CASP6 VEID inh
CNc1cc(Cl)c2nonc2c1[N+](=O)[O-]	i	i	49	i	i	i
C=CCN1[C@@H]2CN(C(=O)NC(C)C)C[C@H]1C2c1ccccc1 (some centres undefined)	nt	nt	i	nt	nt	nt
Cc1ccccc1-c1ccc([C@H]2[C@@H](CO)N3CCCCN(C(=O)Cc4ccccn4)C[C@@H]23)cc1	nt	nt	nt	nt	nt	i
CC(=O)N1C[C@@H]2N[C@H](C1)C2c1ccccc1 (some centres undefined)	nt	nt	i	nt	nt	nt
O=C1NC(=O)C(=Cc2ccc(-c3ccc(F)cc3O)o2)C(=O)N1	57	i	i	nt	i	i
Cc1ccc(N2C(=O)NC(=O)/C(=C\C=C\c3ccco3)C2=O)cc1C	i	i	i	65	i	38
COC(=O)[C@H]1[C@H](CO)[C@H]2Cn3c(ccc(C4=CCCCC4)c3=O)[C@@H]1N2CC1CCCCC1	nt	nt	nt	nt	nt	i
Cc1cccc(S(=O)(=O)N2[C@@H]3c4ccc(-c5ccccc5)c(=O)n4C[C@H]2[C@H](CO)[C@H]3C(=O)O)c1	nt	nt	nt	nt	nt	i
CN1C2CN(CC(F)(F)F)CC1C2c1ccc(Br)cc1 (centres undefined)	nt	nt	i	nt	nt	nt
Cc1ccc(OC(=O)N(C)C[C@@H]2OCc3ccccc3-c3c(n(C)c4ccccc34)C(=O)N([C@@H](C)CO)C[C@H]2C)cc1	nt	nt	i	nt	nt	i
O=C(O)Cn1cc(/C=C2\C(=O)NC(=O)N(c3ccc(Cl)cc3)C2=O)c2ccccc21	i	i	i	i	i	i
O=C(Cc1ccccc1)N1CCCCN2[C@H](CO)[C@@H](c3ccc(C#Cc4ccccc4)cc3)[C@H]2C1	nt	nt	nt	nt	nt	54
COc1ccccc1CN1[C@H](CO)[C@H](c2ccccc2)C12CN(C(=O)Cc1ccccc1)C2	nt	nt	i	nt	nt	i
C[C@@H]1CN([C@@H](C)CO)C(=O)c2c(c3ccccc3n2C)-c2ccccc2CO[C@H]1CN(C)C(=O)Oc1ccccc1	nt	nt	i	nt	nt	i
C[n+]1c2ccccc2nc2ccc(NCCO)cc21	i	i	i	101	i	83
O=C(C(=C1N(Cc2ccc(Cl)nc2)CCN1Cc1ccc(Cl)nc1)[N+](=O)[O-])C(Cl)Cl	i	i	i	i	i	36
CNc1ccc2nc3ccccc3[n+](C)c2c1	i	i	i	81	i	95
O=C(Cc1cccnc1)N1CCCCN2[C@@H](CO)[C@@H](c3ccc(C#CC4CC4)cc3)[C@@H]2C1	nt	nt	nt	nt	nt	i
CCCN1[C@@H]2c3ccc(-c4ccc(F)cc4)c(=O)n3C[C@H]1[C@H](CO)[C@H]2C(=O)OC	nt	nt	nt	nt	nt	i
Cc1c(N=Nc2c(O)[nH]c(=O)[nH]c2=O)c(=O)n(-c2ccccc2)n1C	i	i	i	i	i	41
C=CCN1C(=O)/C(=C/c2ccc(Br)s2)C(=O)NC1=S	i	i	i	i	i	53
Cn1cccc1/C=C1\C(=O)NC(=O)N(Cc2ccco2)C1=O	i	i	i	i	i	nt
O=C1NC(=O)N(Cc2ccccc2)C(=O)/C1=C\C=C\c1ccco1	i	i	i	i	i	60
Cc1ccc(OCCn2cccc2/C=C2/C(=O)NC(=O)N(Cc3ccco3)C2=O)cc1	i	i	i	i	i	76
O=C(COC(=O)Cc1ccccc1)Nc1cc(S(=O)(=O)N2CCCCC2)ccc1Cl	i	i	i	i	i	71
SMILES	GC-A act	CaV13 ICDI inh	FN deposit inh	NSD2 HMT inh	GC-B act	CASP6 VEID inh
COC(=O)[C@@H]1[C@@H](CO)[C@@H]2Cn3c(ccc(-c4ccccc4)c3=O)[C@H]1N2CC1CCOCC1	nt	nt	nt	nt	nt	i
CN1CCN(c2ccc(S(C)(=O)=O)cc2[N+](=O)[O-])CC1	i	i	i	i	i	i
CC(=O)c1ccc2c(c1)C1C(Cl)C(Sc3ccccc3[N+](=O)[O-])CC1C(c1ccccc1[N+](=O)[O-])N2 (centres undefined)	i	i	i	i	75	nt
COC(=O)[C@@H]1[C@@H](CO)[C@@H]2Cn3c(ccc(C4=CCCC4)c3=O)[C@H]1N2CC1CCCCC1	nt	nt	nt	nt	nt	i
Cc1cc([N+](=O)[O-])c(Cl)cc1NC(=O)C(C)C	i	i	i	i	i	nt
O=C1NC(=O)N(Cc2ccco2)C(=O)/C1=C/C=C/c1ccco1	i	i	i	nt	i	88

Source: PubChem BioAssay (several laboratories)
